NR3A LBD binder: NR3A (human) ligand-binding domain modulation; NR3A LBD differential scanning fluorimetry, Tm shift; 0% = protein alone, 100% = glycine-bound protein; Tm shift relative to glycine control, % at 25 µM; 340,000 compounds, 2.5% hits; AID 1259313;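 active = melting temperature shift of at least 10% of the positive control shift, at one fixed dose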
Hep lipid drop: hepatic lipid droplet formation modulation; 240,000 compounds, 0.4% hits; AML12 mouse hepatocytes, oleate lipid droplets, BODIPY imaging; inhibition, % at 6.5 µM;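 active = lipid droplet intensity inhibited by at least 50%, with more than 500 cells counted; inconclusive = wells with under 300 cells, treated as cytotoxic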
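Material: mouse AML12 hepatocyte cell line, fixed after treatment; Timing: compound with oleate, overnight; Technique: high-content imaging of BODIPY-stained droplets and DAPI nuclei; Probe or stimulus: oleate, 100 µM final; Dosing: compound at 6.5 µM only.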
GASC-1 inh: inhibitors of human GASC-1 (JMJD2C) demethylase; Q9H3R0; GST-JMJD2C(1-420) H3K9me3 demethylation, DELFIA europium; inhibition, % at 2.35 µM; 330,000 compounds, 0.069% hits;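 active = more than half of a compound's replicate wells show inhibition beyond 50%, single wells judged on their own value; inconclusive = some, but no more than half, of replicates pass 50% inhibition; inactive = no replicate passes 50% inhibition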;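 note: signal counts dimethyl H3K9 product captured on neutravidin plate; 0% = median of DMSO wells and 100% = 0.3 times that DMSO median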
GC-A act: GC-A (human) enzyme activation; P16066; HEK293 GC-A cells, cGMP TR-FRET, EC30 ANP; 0% at EC30 ANP, 100% saturating ANP; activation, % at 10 µM; 370,000 compounds, 0.14% hits; AID 1671463; in the data active = activation above about 40%
aDG glyco act: increases alpha dystroglycan glycosylation. Pro5-aDG cells, alpha-DG glycosylation AlphaScreen (IIH6); 0% Pro5, 100% B10-LARGE cell signal. activation, % at 10 µM. 360,000 compounds, 0.22% hits;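 active = activation of at least 8% versus controls, or a plate z-score of at least 8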;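 note: Pro5 are CHO cells carrying HIG-tagged alpha-DG that lacks glycosylation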
GC-B act: GC-B (human) receptor activation. P20594. HEK293-GC-B cells, CNP EC30, cGMP TR-FRET; 0% at EC30 CNP, 100% saturating CNP. activation, % at 10 µM. 370,000 compounds, 0.11% hits;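 active = activation at 10 µM reaching about 35% in either raw or pattern-adjusted values, limit read from the data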
Starred values were filed as active, the others as inactive; u = inconclusive; x = not tested or not shown; ! = not confirmed by another sample. The list is not random: actives were taken first. Their share in the collection is about 3%.

SMILES	NR3A LBD binder	Hep lipid drop	GASC-1 inh	GC-A act	aDG glyco act	GC-B act
CCN(CC)C(=O)CC[C@H]1CC[C@]2(CCCN(C(=O)c3ccccc3)C2)O1	x	x	x	5	x	-4
Cc1noc(C)c1S(=O)(=O)N1CCN(c2ccc([N+](=O)[O-])cc2)CC1	1	-2	1	0	0	0
O=C(N/N=C\C=C\c1ccco1)c1cc(-c2ccc3ccccc3c2)n[nH]1	15*	8	20	-4	0	-4
COc1ccc(C(=O)CNc2ccccc2Br)cc1	17*	-8	-8	1	2	-2
COc1ccc(C(C)c2cn(C)c3ccccc23)cc1 (stereo unspecified)	x	x	x	-2	x	0
O=C(O)c1ccccc1N=Nc1c(O)[nH]c2ccc([N+](=O)[O-])cc12	27*	3	-4	x	0	x
CCCCCCCCN1C(=O)[C@H](CC(=O)N2CCOCC2)C[C@@]2(C(=O)OC)CC(C)(C)CC=C12	x	x	x	4	0	2
CCN(CC)CCCN(C(=O)c1ccccc1C)c1nc(-c2ccc(OC)cc2)cs1	1	-16	-2	-6	0	-7
CCOc1cc(/C=N/NC(=O)Cn2nc([N+](=O)[O-])cc2C)cc(Br)c1OCc1ccccc1C	13*	8	-4	-3	-1	-1
COc1ccc(NC(=O)CCC(=O)OCc2ccc([N+](=O)[O-])cc2)cc1	20*	8	-11	3	0	5
O=C(Nc1ccc(NC(=O)c2ccccc2Cl)c(Cl)c1)c1ccccn1	x	x	x	-1	x	1
Cn1c2ccccc2c(=O)c2ccc(C#Cc3ccc(N)cc3)cc21	12*	x	2	12	1	4
NC(=O)[C@H]1CC2(CC(c3cccc(NC(=O)COc4ccc(Cl)cc4)c3)=NO2)CN1C(=O)C(c1ccccc1)c1ccccc1 (stereo partly specified)	11*	x	7	0	2	3
C#CCOCCOCCOCCNc1nc(N2CCN(C(=O)CCCCCCCCCCNC(=O)[C@H]([C@@H](C)CC)n3cc(CCCCCN)nn3)CC2)nc(N2CCN(C(=O)CCCCCCCCCCNC(=O)[C@H](CCCCN)n3cc(CCCC(=O)O)nn3)CC2)n1	22*	x	x	x	0	x
Cc1ccc(C(CC(=O)N2CCCCC2)c2ccccc2)c(O)c1C (stereo unspecified)	13*	-1	81	-13	0	-2
COc1ccc(C(=O)N[C@@H]2CC[C@@]34CCCN3C(=O)CCC[C@H]4[C@H]2C)cc1	x	x	x	-2	x	3
C=C(C)C(O)Cc1c(OC)ccc(C(=O)/C=C/c2ccc(O)cc2)c1O (stereo unspecified)	25*	x	x	-1	0	-9
O=C(Nc1cnn(Cc2ccc(F)cc2)c1)c1cnccn1	1	-3	5	-7	0	-5
CC1(C)CC=CC(COC(=O)c2ccccc2C(=O)O)C1 (stereo unspecified)	-6	x	x	1	0	5
Nc1nnc(SCC(=O)Nc2ccc(S(=O)(=O)N3CCOCC3)cc2)s1	-2	1	1	2	0	2
CC(C)Cc1ccc(CN2CCCC(NC(=O)CCN3CCCO3)C2)cc1 (stereo unspecified)	-2	11	-1	0	0	2
COc1cc2c(cc1OC)CN(C(=O)CSc1ccc(F)cc1)CC2	-1	x	15	-1	0	0
Cc1cccc(/C=N/Nc2cc(N3CCOCC3)nc(N3CCOCC3)n2)c1	-5	130*	5	3	1	-3
Nc1ccccc1-c1nc2ccccc2[nH]1	-11	-13	-20	8	0	7
Fc1ccc(Nc2ccc(-c3ccc(F)cc3)nn2)cc1	26*	2	7	3	0	-1
SMILES	NR3A LBD binder	Hep lipid drop	GASC-1 inh	GC-A act	aDG glyco act	GC-B act
Cc1ccc(COn2c(-c3ccc(Cl)cc3)nc3ccc([N+](=O)[O-])cc32)cc1	0	x	14	16	0	14
C[C@H]1[C@@H](C(=O)N2CCCC2)CC(=O)/C(=N/OCc2ccccc2)C[C@@H]1c1ccccc1	x	x	x	-1	x	-9
COc1ccc(NS(=O)(=O)c2cccc(NC(=O)c3ccc(Cl)nc3)c2)cc1	1	x	5	-17	8.5*	-15
COc1ccc(-c2nn(-c3ccccc3)cc2C(=O)N(C)CC(=O)Nc2cccc(F)c2)cc1	11*	x	-5	0	0	-2
CCOC(=O)c1sc(Nc2nc3c(F)cccc3s2)cc1C	29*	-17	15	2	0	-9
Cc1ccc(C(=O)Nc2ccc(S(=O)(=O)N3CCOCC3)cc2)cc1C	22*	-9	-6	4	0	-2
CC(C)(C)C1CCC(=NNc2ccc(S(N)(=O)=O)cc2[N+](=O)[O-])CC1 (stereo unspecified)	16*	-6	-1	-5	0	2
CCCN(CCC)Cc1c(C(=O)N/N=C/c2ccc(Br)cc2)nnn1-c1nonc1N	22*	-38	2	-5	0	3
C[C@H](CO)N1C[C@H](C)[C@@H](CN(C)C(=O)Nc2ccccc2)Oc2c(NC(=O)Nc3ccc(C(F)(F)F)cc3)cccc2C1=O	28*	x	10	-3	0	-7
COc1ccc(C(=O)N/N=C/c2cc(Br)ccc2O)cc1OC	-33	-42	3	4	0	7
CCC(=O)Nc1ccc(NC(=O)c2ccc3ccccc3c2)cc1	10*	8	1	0	0	-2
CC1(C)OC(=O)C(=Cc2ccc(-c3ccc(S(N)(=O)=O)cc3)o2)C(=O)O1	-6	15	-20	40*	0	16
O=C(CSc1ncnc2nc[nH]c12)N1CCOCC1	11*	x	-4	0	0	-1
O=C(NCC1CCN(C(=O)C(=O)c2cc3ccccc3o2)CC1)c1ccc2c(c1)OCCCO2	x	x	x	-2	x	-7
CCCc1nc(SCC(=O)Nc2nnc(SCC)s2)c2c(=O)n(C)c(=O)n(C)c2n1	-2	-11	-13	7	0	-3
Cc1ccc(Cn2c(=N)n(CC(=O)c3ccccc3)c3ccccc32)cc1	2	0	-3	-4	12*	-1
COc1ccc([N+](=O)[O-])cc1NCC(=O)Nc1cccc(S(=O)(=O)N2CCCC2)c1	-1	x	x	29	2	31
O=C(C(=O)N1CCCN(Cc2ccc(F)cc2)CC1)c1ccccc1	x	x	x	0	0	3
CN(/N=C/c1cc(Cl)cc(Cl)c1O)C(=S)NC(C)(C)C	31*	-40	5	4	0	9
COc1ccc(N2CCN(C(c3ccccc3OC)c3nnnn3C3CCCC3)CC2)cc1 (stereo unspecified)	-6	x	x	0	0	-3
COC(=O)C1CCN(C2CN(Cc3ccc(F)cc3)S(=O)(=O)C2)CC1 (stereo unspecified)	x	x	x	-2	0	5

Screening results as filed in PubChem.
